Assay results as given in ChEMBL document CHEMBL1150353, “Development of novel antiatherogenic biaryls: design, synthesis, and reactivity” (2008).
Calls of active or inactive are those of the source. The calls are words filed in the database; no cut-off is given here.

Assays:
[1] = system: HMEC-1; assay: Protection against oxidized LDL-induced cytotoxicity in HMEC1 cells assessed as residual cell viability after 24 hrs by MTT assay relative to control; format: functional, Homo sapiens
How it was run: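 HMEC-1 exposed 6 h at 37 °C to native LDL (100 µg apoB/mL) with 1 µM CuSO4 in serum-free RPMI, with or without agent (10 µM, DMSO <0.1%); toxicity of the cell-oxidized LDL read by MTT after 24 h, as % of unstimulated cells kept in fresh RPMI without LDL or antioxidant.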

[2] = system: HMEC-1; assay: (§1) Cytoprotective activity against ultraviolet irradiation oxidized LDL-induced cytotoxicity in HMEC1 cells assessed as residual cell survival at 10 uM for 24 hrs by MTT assay relative to control; format: functional; details: Homo sapiens
How it was run: (§2)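 HMEC-1 were exposed to UV-C-oxidized LDL. LDL at 2 mg apoB/mL with 2 µmol/L CuSO₄ was irradiated for 2 h at 254 nm, then added to the medium at 200 µg apoB/mL together with the compound. MTT viability was read after 24 h, as % of unstimulated cells in LDL-free medium. Each value is the mean of four determinations.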

[3] = Antioxidant activity in HMEC1 cells assessed as inhibition of LDL oxidation at 10 uM after 6 hrs by TBARS assay relative to control; format: functional, Homo sapiens, HMEC-1; parameters: scale not given: the % may be the effect or the level left
How it was run: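 HMEC-1 (sparse proliferative) in serum-free RPMI-1640 with native LDL 100 µg apoB/mL and CuSO4 1 µM, 37 °C, 6 h; compounds added from DMSO (<0.1% final) at 10 µM just before oxidation, in duplicate. TBARS in medium measured fluorimetrically; expressed as % of TBARS with cells and no agent.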

[4] = system: HMEC-1; assay: Inhibition of 4-hydroxynonenal-induced carbonyl stress in HMEC1 cells assessed as prevention of increase in carbonylated protein level at 10 uM relative to control; format: functional, cell-based; details: Homo sapiens
How it was run: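 HMEC-1 were incubated overnight with 50 µM 4-HNE in FCS-free RPMI-1640 with the compound, then washed, scraped and pelleted. Protein was derivatized for 1 h at room temperature with 0.1% DNPH in 2 M HCl, precipitated with TCA, and washed with ethanol/ethyl acetate. It was dissolved in 8 M guanidine buffer (pH 7.4) and read at 365 nm. Results are % of unstimulated control, mean of four experiments.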

[5] = system: U-937; assay: Inhibition of foam cell formation in LDL exposed human U937 cells assessed as accumulation of red O-stained lipid droplets at 10 uM for 14 hrs by nile red fluorescence assay; format: functional, cell-based
How it was run: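 U937 grown in RPMI with 10% FCS were used at subconfluence. They were incubated for 14 h in fresh RPMI containing native LDL (100 µg/mL), 1 µM CuSO₄ and agent (10 µM). Cells were fixed in 10% paraformaldehyde, stained with 0.5 µg/mL Nile Red, scraped and read fluorometrically (ex 460/em 550 nm). Parallel slides were stained with oil red O and hematoxylin and examined microscopically. Data are the mean of three experiments.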

[6] = as §1; format: functional, Homo sapiens, HMEC-1; how it was run: as §2
[7] = system: HMEC-1; assay: Cytoprotective activity against ultraviolet irradiation oxidized LDL and 4-hydroxynonenal-induced cytotoxicity in HMEC1 cells assessed as cell survival at 10 uM after 24 hrs relative to control; format: functional, cell-based; details: Homo sapiens
How it was run: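 HMEC-1 were exposed to 4-HNE added directly to the medium, or to UV-oxidized LDL. For the oxidized LDL, LDL at 2 mg apoB/mL with 2 µmol/L CuSO₄ was irradiated with UV-C (254 nm) for 2 h and then added at 200 µg apoB/mL. Compounds were present during exposure. Viability was read by MTT after 24 h, as % of cells in LDL-free medium. Each value is the mean of four determinations.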

| SMILES | Activity [1] [%] | Activity [2] | Activity [3] [%] | Activity [4] | Activity [5] | Activity [6] [%] | Activity [7] |
| --- | --- | --- | --- | --- | --- | --- | --- |
| CCOP(=O)(/C=C/c1cc(OC)c(O)c(-c2cc(/C=N/Nc3nncc4ccccc34)cc(OC)c2O)c1)OCC.Cl | 61.2 | Active | 4.1 | – | – | – | – |
| COc1cc(/C=N/NC(=O)c2ccncc2)cc(-c2cc(/C=N/NC(=O)c3ccncc3)cc(OC)c2O)c1O | 13.5 | – | 83 | inactive | – | – | – |
| CCOP(=O)(/C=C/c1cc(OC)c(O)c(-c2cc(/C=C/P(=O)(OCC)OCC)cc(OC)c2O)c1)OCC | 66 | – | 67.4 | – | Active | – | – |
| CCOP(=O)(/C=C/c1cc(OC)c(O)c(-c2cc(C=O)cc(OC)c2O)c1)OCC | 63.5 | – | 67.5 | – | – | – | – |
| CCOP(=O)(/C=C/c1cc(OC)c(O)c(-c2cc(/C=N/NC(=O)c3ccncc3)cc(OC)c2O)c1)OCC | 31.2 | – | 67.5 | – | – | – | – |
| COc1cc(C=O)cc(-c2cc(C=O)cc(OC)c2O)c1O | 40.5 | – | 86.2 | – | – | – | – |
| COc1cc(/C=N/Nc2nncc3ccccc23)cc(-c2cc(/C=N/Nc3nncc4ccccc34)cc(OC)c2O)c1O.Cl | 82 | – | 2.8 | Active | Active | 80 | Active |
| Cc1c(C)c2c(c(C)c1O)CC[C@@](C)(CCC[C@H](C)CCC[C@H](C)CCCC(C)C)O2 [ALPHA-TOCOPHEROL] | 29 | – | 55 | – | – | – | – |
| CC(C)(Sc1cc(C(C)(C)C)c(O)c(C(C)(C)C)c1)Sc1cc(C(C)(C)C)c(O)c(C(C)(C)C)c1 [PROBUCOL] | 92 | – | 10 | – | – | – | – |
